From PubChem
Shown are actives, neighbours in structure and some others; about 3% of the full set was active somewhere.
Yeast life ext = compounds extending yeast replicative lifespan, primary screen, S. cerevisiae, OD615 | AID 775, 2007 | inhibition of the nicotinamide effect, % at 10 µM | S. cerevisiae growth with nicotinamide; deaD strain in restrictive glucose medium | 130,000 compounds, 0.68% hits;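 active = inhibition above a set limit, placed 3 SD over the median of all compounds, cut at about 26% in these data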;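 also: 0% = nicotinamide-treated wells and 100% = cells grown without nicotinamide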
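System: Modified budding yeast, DeaD strain | Buffer or medium: Restrictive glucose medium | Also added: 1.5 mM nicotinamide | Doses: 10 µM single point, 0.25% DMSO | Schedule: 48 h compound exposure at 30 °C, humidified | Detection: Absorbance at 615 nm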
RAM network inh = inhibitors of the yeast RAM network, primary screen, dse1pr::URA3 reporter, 5-FOA selection; 190,000 compounds, 1.8% hits; AID 868, 2007; inhibition, % at 50 µM; S. cerevisiae dse1pr::URA3 reporter, 5-FOA growth OD615, 2 d; analog-sensitive cbk1-as2 kinase mutant strain;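 active = inhibition above a set limit, 3 SD over mean compound inhibition, cut at about 8.4% in these data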;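 also: 0% = DMSO-only wells with no growth and 100% = 10 µM 1-NA-PP1 full growth; inhibition rescues growth on 5-FOA so higher OD means more RAM inhibition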
Insulin prom inh = inhibitors of insulin promoter-driven GFP, primary screen, imaging, TRM-6 cells, eGFP reporter, cell count. AID 1273, 2008. reporter expression induced with tamoxifen. inhibition, % at 2 µM. 130,000 compounds, 0.9% hits;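 active = inhibition above the mean plus 3 SD, with well images judged a real hit on visual review, cut at about 60% in these data, passing the limit was not always enough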
Yeast growth inh = growth inhibitors of yeast BB579 in restrictive medium, primary screen, yeast lifespan-shortening project, S. cerevisiae; OD615, 48 h; inhibition, % at 10 µM; 140,000 compounds, 0.51% hits;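 active = inhibition above a set limit, 3 SD over the mean compound inhibition, cut at about 44% in these data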
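System: DeaD yeast strain BB579; buffer or medium: CSMM-D dextrose restrictive medium; technique: OD at 615 nm; schedule: 4 h cell preincubation, 48 h compound exposure, 30 °C humidified; doses: single 10 µM dose; controls: amphotericin B 10 µg/mL, positive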
Insulin prom up = insulin promoter activators in MIN6 cells, imaging, high-content screening, mouse beta cells; MIN6 insulin promoter-GFP reporter; active compounds read high; z-score at 5 µM; 190,000 compounds, 0.3% hits;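 active = z-score above 3 at 5 µM with at least 500 cells counted in the well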
* marks the source's active call; other numbers are inactive results; i = inactive; nt = no result given.

SMILES	Yeast life ext	RAM network inh	Insulin prom inh	Yeast growth inh	Insulin prom up
O=C1CN(C(=O)COc2ncnc3ccccc23)c2ccccc2N1	-2	3	0	-22	4*
CN(Cc1ccccc1)C(=O)CCSc1nc(-c2ccc3c(c2)OCO3)cc(C(F)(F)F)n1	nt	9.9*	57	-39	nt
Cc1cc2nc(C)n3c4ccccc4nc3n2n1	-15	2	43	86*	-0.09
O=C(NC1CCCC1)C(c1cccs1)N(C(=O)c1ccno1)c1ccccc1 (stereo not given)	1	7	-35	-68	0.48
CC(C)(C)C1=CC(=Nc2ccccc2N)C=C(C(C)(C)C)C1=O	4	0	-14	-30	0.22
O=[N+]([O-])c1ccccc1-c1ccc(/C=N/n2cnnc2)o1	-6	0	nt	-15	-0.81
O=C(COc1ccc(Cl)cc1Cl)Nc1ccc(Cl)cn1	-13	5	6	-27	-1.2
Cc1cccc(-n2c(SCC(=O)N3CC(=O)Nc4ccccc43)nc3ccccc3c2=O)c1C	1	9.6*	-32	-22	0.12
CCN1C(=O)/C(=C/N2CCc3ccccc3C2)SC1=S	nt	nt	nt	nt	0.33
CSc1ncc(CN2CCc3c([nH]c4ccccc34)C2c2cccc(O)c2)cn1 (stereo not given)	nt	1	nt	nt	-0.88
Cc1ccc(N2C(=O)c3cccc4c([N+](=O)[O-])ccc(c34)C2=O)c2cccnc12	nt	nt	nt	nt	0.95
COc1ccc(CCNC(=O)C2CCC(=O)N2CCc2ccccc2)cc1OC (stereo not given)	nt	1	4	nt	-0.21
CCc1nc2cc(C)nn2c2nc3ccccc3n12	-21	1	nt	10	0.06
Cc1ccc(C(=O)c2cc([N+](=O)[O-])ccc2N2CCCCC2)cc1C	-3	10.0*	-81	-3	-0.16
O=C(CCSc1nc(-c2ccc3c(c2)OCO3)cc(C(F)(F)F)n1)NCc1ccccc1	nt	8	62	-43	-0.06
O=C1ON=C(c2ccccc2)/C1=C/c1ccc(-c2ccccc2[N+](=O)[O-])o1	42*	5	21	22	1.2
O=C(CCCCCn1c(SCC(=O)c2ccccc2)nc2ccccc2c1=O)NCc1ccco1	6	8	17	-70	-0.42
Cc1cccnc1NC1CCCCC1	nt	1	79*	nt	0.38
O=C(CCCn1c(SCC(=O)c2ccc(Cl)cc2)nc2ccccc2c1=O)NCc1ccco1	11	8.5*	28	-38	-0.34
Cc1cc(C)nc(N2CCCC(C(=O)NCCc3ccc(F)cc3)C2)n1 (stereo not given)	-1	1	86*	-34	0.15
COc1ccc(CNC(=O)CCSc2nc(-c3ccc4c(c3)OCO4)cc(C(F)(F)F)n2)cc1	nt	5	-62	-41	-0.1
CN(Cc1ccccc1)C(=O)CSc1nc2ccccc2c(=O)n1Cc1ccco1	0	9.2*	nt	-33	nt
Cc1nc2ncnn2c(N2CCCC(C(=O)Nc3ccccc3Br)C2)c1C (stereo not given)	nt	0	15	nt	0.75
O=C(Nc1ccccc1)C1=C[C@@H](c2ccc(Br)cc2)C[C@@H](OCc2ccc(CO)cc2)O1	nt	9.4*	nt	nt	-0.13
O=C(NN1C(=O)c2ccccc2NC1c1ccccc1OCc1ccccc1)c1ccncc1 (stereo not given)	29*	0	63	-41	-0.76
SMILES	Yeast life ext	RAM network inh	Insulin prom inh	Yeast growth inh	Insulin prom up
O=C(NN=C1CCN(Cc2ccccc2)CC1)c1cccc(S(=O)(=O)Nc2ccccc2Cl)c1	2	-1	34	-24	3*
COc1cccc(OCCNc2cc(N3CCCCC3)ccc2[N+](=O)[O-])c1	-12	10*	nt	-26	-0.61
O=C(CCSc1nc(-c2ccco2)cc(C(F)(F)F)n1)NCc1cccs1	nt	10*	-88	-32	0.54
CN(c1cccc(NC(=O)CN(c2cccc(Cl)c2)S(=O)(=O)c2ccccc2)c1)S(C)(=O)=O	1	6	nt	-6	-0.55
COc1ccccc1N1CC(C(=O)Nc2nnc(SCc3ccccn3)s2)CC1=O (stereo not given)	30*	2	nt	-14	-0.22
Cc1ccccc1COC(=O)c1nn(-c2ccccc2)nc1N	nt	9.4*	43	nt	-0.3
Cc1ccc(C(=O)c2cc([N+](=O)[O-])ccc2N2CCOCC2)cc1C	3	1	-42	-41	0.36
O=C(CCSc1nc(-c2ccc3c(c2)OCO3)cc(C(F)(F)F)n1)NCc1ccco1	-4	9.7*	nt	-73	-0.47
O=C(C1CCC(CNS(=O)(=O)c2cccc3nsnc23)CC1)N1CCN(c2ccccn2)CC1 (stereo not given)	nt	0	-21	nt	-0.39
Nc1nn(-c2ccccc2)nc1C(=O)OCc1ccccc1F	nt	7	-8	nt	0.28
CC(=O)N1N=C2c3ccccc3CCC2C1c1cccs1 (stereo not given)	nt	nt	nt	nt	-0.23
O=C(NC1CCCCC1)C(c1cccs1)N(C(=O)c1ccccn1)c1ccccc1 (stereo not given)	3	9.5*	-179	-51	-0.23
Cc1ccn(C)c(=N)c1	nt	nt	nt	nt	0.35
Cc1sc2nc(C3CCCCC3)nc(SCC(=O)N3CC(=O)Nc4ccccc43)c2c1C	0	8.5*	-8	-29	nt
COc1ccc(OCCNc2cc(N3CCCCC3)ccc2[N+](=O)[O-])cc1	1	11*	nt	-53	1.5
CCOc1ccc(C(=O)Nc2ccc(Cl)cn2)cc1Cl	-11	8.7*	nt	-50	nt
COCCOC(=O)c1c(NC(=O)CN2CCCc3ccccc32)sc(C(N)=O)c1C	-2	11*	nt	-28	-0.06
Cc1cc(C)nc(N2CCC(C(=O)NCCc3ccc(F)cc3)CC2)n1	-21	-1	25	-29	0.04
O=C(CSc1nc(-c2ccco2)cc(C(F)(F)F)n1)Nc1ccc2c(c1)CCC2	-18	8.5*	7	-24	0.87
CCOC(=O)c1ccc(NC(=O)C(=O)NCc2ccco2)cc1	nt	3	nt	nt	0.44
CC(C)(C)[C@]1(O)CCN2C[C@H]3c4ccccc4CCc4cccc(c43)[C@@H]2C1	8	1	32	-33	nt
COc1ccc(-c2cc(C(=O)N3CCN(c4ncccn4)CC3)c3ccccc3n2)c(OC)c1	-5	1	-12	59*	-1.5
Cc1occc1C(=O)NC(C)C1CCCO1 (stereo not given)	-3	1	23	9	nt
CC(C)(C)C1=CC(=O)C(=O)C(C(C)(C)C)=C1	40*	2	7	-44	-0.69
COc1ccc(OC)c(-c2cc(C(=O)N3CCN(c4ncccn4)CC3)c3ccccc3n2)c1	-18	1	-44	-52	-0.62
Cc1noc(C)c1C(=O)NC(C)C1CCCO1 (stereo not given)	-1	0	89*	-38	0.16
CCN(CC)S(=O)(=O)c1cc(NC(=O)CCCOc2ccc(C(C)=O)cc2)ccc1C	2	2	nt	-33	-0.05
CCOC(=O)/C(=C/C=C1\Sc2cc(OCC)c(OCC)cc2N1CC)C(C)=O	nt	0	i	nt	16*
